# Compounds with a hit are over-represented: about 1.9% of the library has one in this group of screens.
# MC4R ag barr – activates human MC4R beta-arrestin recruitment | 360,000 compounds, 0.98% hits | AID 540308 | activation, % at 8.9 µM | U2OS MC4R beta-arrestin complementation, luminescence; percent of melanotan II response, DMSO zero | P32245;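 active = activation above a per-plate cutoff, the mean activation of sample wells on that plate plus 3 SD, cut at about 8% in these data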
# TLR9-MyD88 inh – TLR9-MyD88 interaction inhibition. Q9NR96+Q99836. CHO BLA complementation TLR9-MyD88, CCF4 FRET ratio. inhibition, % at 4.98 µM. 340,000 compounds, 0.21% hits. AID 504734;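 active = inhibition above the mean over all tested compounds plus 3 SD, cut at about 21% in these data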;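 note: 0% = DMSO only wells and 100% = clavulanate BLA inhibitor control wells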
# NOD2-RIPK2 inh – NOD2-RIPK2 protein interaction inhibition | AID 624267 | CHO BLA complementation NOD2-RIPK2, CCF4 ratio | inhibition, % at 4.98 µM | 360,000 compounds, 0.38% hits | O43353; in the data active = inhibition above about 21%;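 note: 0% = vehicle only and 100% = reference blocker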
# NTR1 ag – agonists of human neurotensin receptor NTR1; NTR1-U2OS beta-arrestin-GFP spot imaging, agonist mode; activation, % at 20 µM; 330,000 compounds, 0.17% hits;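 active = activation at or above 40% of the spot to cytoplasm intensity ratio, with at least 20 cells analyzed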;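 note: 0% = DMSO without peptide and 100% = 100 nM NTR1 peptide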
# MC4R antag cAMP – human MC4R antagonism in cAMP assay. P32245. MC4R-expressing cells, MTII-stimulated cAMP, LANCE TR-FRET. inhibition, % at 6.5 µM. 360,000 compounds, 0.48% hits. AID 540295;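 active = inhibition above its plate's cutoff, the mean of tested wells on that plate plus 3 SD, cut at about 29% in these data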;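 note: 0% = Melanotan II alone and 100% = Melanotan II plus saturating MCL0020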
#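 system = U2OS cells with stable human MC4R expression | also added = Melanotan II challenge after compound preincubation | dosing = one concentration, 6.5 µM nominal | incubation = compound 30 min, challenge 1 h, detection 1 h | measured by = TR-FRET with Eu-cAMP and labeled anti-cAMP, 671 nm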
# TLR4-MyD88 BLA – TLR4-MyD88 interaction inhibition in cells | AID 861 | 200,000 compounds, 0.18% hits | HeLa CL3-4 TLR4/MyD88 BLA complementation, FRET ratio | inhibition, % at 8.4 µM; in the data active = inhibition above about 25%;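 note: 0% = vehicle and 100% = reference inhibitor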
# MC4R barr ag – human MC4R beta-arrestin agonism confirmation; shares compounds with MC4R ag barr; U2OS MC4R beta-arrestin recruitment, luminescence; scaled DMSO 0%, Melanotan II 100%; AID 602192; activation, % at 8.9 µM; 2,400 compounds, 31% hits;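 active = mean activation across replicates above the hit cutoff set in the earlier primary screen, cut at about 8% in these data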
# MOR-DOR barr ag – counter-screen for MC4R agonists: agonists of mu-delta opioid heterodimer; shares compounds with MC4R ag barr; U2OS PathHunter beta-arrestin, beta-gal luminescence; percent of deltorphin B response, DMSO zero; activation, % at 9.2 µM; 2,400 compounds, 5.8% hits; AID 602194;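 active = mean activation across replicates exceeds the hit threshold derived in the earlier primary screen, cut at about 18% in these data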;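 note: 100% = deltorphin B at 0.9 µM final and 0% = DMSO alone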
# Numbers without * were called inactive; · = no result given.
SMILES,MC4R ag barr,TLR9-MyD88 inh,NOD2-RIPK2 inh,NTR1 ag,MC4R antag cAMP,TLR4-MyD88 BLA,MC4R barr ag,MOR-DOR barr ag
Cc1ccc2nc(NC(=O)CCNS(=O)(=O)c3ccc(Br)s3)sc2c1,13.7*,8.1,-6.6,0.4,4.4,-2.3,7.1,6.9
O=C(CCSCc1ccc(Cl)cc1)NCCc1ccccc1,-1.1,9.2,-3.7,-1.3,2.2,6.7,·,·
CCCc1c(C(=O)NNc2cc(C(F)(F)F)ccc2Cl)cnn1-c1ccccc1,27.0*,-5.0,5.4,5.6,2.7,·,5.8,6.5
CCOc1cc(N2CCOCC2)c(OCC)cc1NC(=O)c1cc(-c2ccco2)nc2ccccc12,13.8*,-6.1,-4.5,22.9,13.1,-0.5,9.2*,14.7
COc1ccc(NC(=O)c2ccc(-c3ccccc3C(F)(F)F)o2)cc1,10.4*,-4.1,-12.7,-0.3,2.8,-4.8,1.8,4.6
CC1CCc2cc(F)ccc2N1C(=O)CSc1nnc2c(n1)[nH]c1ccccc12 (stereo not drawn),1.8,4.2,-7.8,4.6,9.5,-6.5,·,·
COc1cccc(-n2nc(C(=O)N3CC(C)CC(C)C3)c3ccccc3c2=O)c1 (stereo not drawn),-1.9,-4.7,-2.6,0.7,11.4,8.8,·,·
Cc1ccc2c(COC(=O)c3ccccc3Br)cc(=O)oc2c1,9.7*,-4.5,-13.2,5.2,-4.9,·,3.7,2.9
Clc1ccc(Cl)c(OCCCCNCc2ccccc2)c1,10.2*,2.6,9.8,2.1,-1.5,-9.8,15.7*,11.2
Cc1ccc(Cl)cc1Nc1nc(-c2sc(NC(=O)c3ccco3)nc2C)cs1,-0.3,-0.6,-13.3,-0.8,16.5,-10.1,·,·
Cc1ccc(SCC(=O)Nc2ccc(-c3nnc(-c4ccco4)o3)cc2)cc1,18.3*,-0.6,-3.0,1.4,10.0,-1.9,9.1*,6.6
CCOc1cc(/C=N/NC(=O)CSc2nnc(C)s2)ccc1OCc1ccccc1Cl,11.2*,-6.7,7.3,4.9,12.8,-8.0,5.0,6.8
O=C(NC(=S)Nc1ccc(S(=O)(=O)N2CCCC2)cc1)c1cccs1,-1.7,4.9,-6.7,3.6,4.2,-22.0,·,·
COc1cccc(/C=N/NC(=O)CNC(=O)COc2ccccc2)c1O,-2.4,-0.2,2.4,30.1,9.9,·,·,·
O=S(=O)(c1ccc2c(c1)CCC2)N1CCNCC1,-3.2,-2.6,-3.5,2.0,1.2,·,·,·
Cc1cc(NC(=O)CN2C(=O)S/C(=C\c3ccccc3)C2=O)no1,26.0*,-2.7,-8.1,2.1,-3.2,1.2,3.9,9.0
Clc1ccc(OCCCNCc2ccccc2)c(Br)c1,0.5,7.4,2.2,24.7,1.2,9.7,·,·
COc1ccc2sc(-c3ccc(SC)cc3)c(-c3ccc(O)cc3)c2c1,2.4,-2.3,4.9,25.2,8.1,·,·,·
CC(=O)Nc1cc(-c2cccnc2)cn2c(-c3cccc(C(F)(F)F)c3)cnc12,28.4*,·,7.9,·,5.5,·,28.9*,2.1
Cc1cc(C)c(CN2CCN(CCCn3cnc(C(=O)Nc4ccc(C)c(C)c4)n3)CC2)c(C)c1,15.5*,-2.2,4.7,·,0.8,·,23.8*,9.6
O=C(Nc1cc(S(=O)(=O)N2CCCCCC2)ccc1OCC(F)(F)F)c1cnccn1,10.3*,-4.5,-6.3,6.7,8.3,·,-0.5,2.8
Cc1cc(F)cc(-c2cc(C(=O)NCC3CCCCC3)[nH]n2)c1,12.5*,·,12.2,·,-2.6,·,0.3,4.6
COc1ccc(CN2CCn3ncc(C(=O)Nc4cc(C)cc(C)c4)c3C2=O)cc1,31.7*,-3.8,-1.5,5.7,5.2,0.8,-0.1,9.9
Cc1ccc(S(=O)(=O)N2[C@@H](CO)CO[C@H]2CC(=O)OCc2ccccc2)cc1,·,·,-6.7,·,·,·,·,·
Cc1cc2nc3c(=O)n(CCc4ccccc4)c(=O)[nH]c3nc2cc1N,1.1,4.9,12.3,-1.8,-15.9,·,·,·
Cc1ccc(NC(=S)N(Cc2cccc(Br)c2)CC2CCC(C(=O)O)CC2)cc1Cl (stereo not drawn),-0.9,-3.4,-5.1,-1.5,-2.6,-7.9,·,·

# Screens (PubChem)
